Reference: ChEMBL document CHEMBL3046702, “Herbicidal, plant growth inhibitory, and cytotoxic activities of bismuthines containing aromatic heterocycles” (J Agric Food Chem, 2003)
pIC50: −log10 of the molar value. Active and inactive are the calls of the source. The rule behind the calls is not given here.

How the values were obtained:
Artemia salina [1] = test: Toxicity in Artemia salina (brine shrimp) larvae assessed as mortality at 200 uM; assay type: organism-based; conditions: in vivo
Method in brief: (§1)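 Brine shrimp lethality test on *Artemia salina* larvae, run across several concentrations up to a top level of 1000 µM. Mortality was scored at each concentration, and LC50 values in µM were derived from the concentration–mortality data.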

Trifolium pratense [2] = test: Herbicidal activity against Trifolium pratense var. Kenland (red clover) assessed as inhibition of seed respiration during germination after 72 hr by polarographic analysis; assay type: functional, organism-based; conditions: for pIC50: read-out: I50
Method in brief: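 Red clover seeds were exposed to the bismuthines during germination, with respiration followed over the imbibition time. Values were taken at 72 h as the concentration giving 50% inhibition of seed respiration, using means of three experiments.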

Artemia salina [3] = test: Toxicity in Artemia salina (brine shrimp) larvae assessed as mortality at 20 uM; assay type: organism-based; conditions: in vivo; method in brief: as §1
Trifolium pratense [4] = test: Herbicidal activity against Trifolium pratense var. Kenland (red clover) assessed as inhibition of seed germination after 48 hr; assay type: functional, organism-based; conditions: read-out: I50
Phaseolus vulgaris [5] = test: Herbicidal activity against Phaseolus vulgaris assessed as inhibition of seed respiration during germination; assay type: functional, organism-based; conditions: read-out: I50
Artemia salina [6] = test: Toxicity in Artemia salina (brine shrimp) larvae assessed as mortality at 500 to 1000 uM; assay type: organism-based; conditions: in vivo; method in brief: as §1
Lolium multiflorum [7] = test: Herbicidal activity against Lolium multiflorum var. Gulf (Italian ryegrass) assessed as inhibition of seed germination after 48 hr; assay type: functional, organism-based; conditions: read-out: I50
Phaseolus vulgaris [8] = test: Herbicidal activity against Phaseolus vulgaris assessed as inhibition of mitochondrial oxygen uptake; assay type: functional, organism-based; conditions: read-out: I50
Artemia salina [9] = test: Toxicity in Artemia salina (brine shrimp) larvae assessed as mortality at 100 uM; assay type: organism-based; conditions: in vivo; method in brief: as §1
Lactuca sativa [10] = test: Herbicidal activity against Lactuca sativa var.Roman (lettuce) assessed as inhibition of seed germination after 48 hr; assay type: functional, organism-based; conditions: read-out: I50
Artemia salina [11] = test: Toxicity in Artemia salina (brine shrimp) larvae assessed as mortality; assay type: organism-based; conditions: in vivo; method in brief: as §1
Lolium multiflorum [12] = test: Herbicidal activity against Lolium multiflorum var. Gulf (Italian ryegrass) seedlings assessed as root length rate at 3 uM after 48 hr relative to control; assay type: functional, organism-based
Method in brief: (§2)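 Italian ryegrass seedlings grown with 0, 0.5, 1, 3, 5, 7.5 or 10 µM of each bismuthine. Shoot and root lengths were measured at 48 h and expressed as a percentage of the average untreated control length.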

Lactuca sativa [13] = test: Herbicidal activity against Lactuca sativa var.Roman (lettuce) seedlings assessed as root length at 5 uM after 120 hr (reference value: 18 to 19 mm); assay type: functional, organism-based
Physalis ixocarpa = test: Herbicidal activity against Physalis ixocarpa assessed as inhibition of seed respiration during germination after 72 hr by polarographic analysis; assay type: functional, organism-based
Lolium multiflorum [14] = test: Herbicidal activity against Lolium multiflorum var. Gulf (Italian ryegrass) seedlings assessed as shoot length rate at 7.5 uM after 48 hr relative to control; assay type: functional, organism-based; method in brief: as §2
[15] = test system: Radical scavenging activity; test: Antioxidant activity assessed as DPPH free radical scavenging activity at 5 to 100 uM after 30 min by TLC autographic assay; assay type: functional
Lactuca sativa [16] = test: Herbicidal activity against Lactuca sativa var.Roman (lettuce) seedlings assessed as root length at 25 uM after 120 hr (reference value: 18 to 19 mm); assay type: functional, organism-based
Lactuca sativa [17] = test: Herbicidal activity against Lactuca sativa var.Roman (lettuce) assessed as inhibition of seed germination at > 48.8 uM after 48 hr; assay type: functional, organism-based
Lactuca sativa [18] = test: Herbicidal activity against Lactuca sativa var.Roman (lettuce) seedlings assessed as shoot length at 10 uM after 120 hr (reference value: 27 to 31 mm); assay type: functional, organism-based
Lolium multiflorum [19] = test: Herbicidal activity against Lolium multiflorum var. Gulf (Italian ryegrass) seedlings assessed as shoot length rate at 3 uM after 48 hr relative to control; assay type: functional, organism-based; method in brief: as §2
Lolium multiflorum [20] = test: Herbicidal activity against Lolium multiflorum var. Gulf (Italian ryegrass) seedlings assessed as root length rate at 0.5 uM after 48 hr relative to control; assay type: functional, organism-based; method in brief: as §2
Lolium multiflorum [21] = test: Herbicidal activity against Lolium multiflorum var. Gulf (Italian ryegrass) seedlings assessed as shoot length rate at 5 uM after 48 hr relative to control; assay type: functional, organism-based; method in brief: as §2
[22] = test system: Radical scavenging activity; test: Antioxidant activity assessed as DPPH free radical scavenging activity at 5 to 100 uM after 30 min by spectrophotometric analysis; assay type: functional
Method in brief: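 DPPH reduction by the compounds was read spectrophotometrically at 517 nm after 30 min. 100% DMSO served as the blank and quercetin as the reference scavenger.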

Lactuca sativa [23] = test: Herbicidal activity against Lactuca sativa var.Roman (lettuce) seedlings assessed as root length at 75 uM after 120 hr (reference value: 18 to 19 mm); assay type: functional, organism-based
Lactuca sativa [24] = test: Herbicidal activity against Lactuca sativa var.Roman (lettuce) seedlings assessed as root length at 10 uM after 120 hr (reference value: 18 to 19 mm); assay type: functional, organism-based
Lolium multiflorum [25] = test: Herbicidal activity against Lolium multiflorum var. Gulf (Italian ryegrass) seedlings assessed as shoot length rate at 0.5 uM after 48 hr relative to control; assay type: functional, organism-based; method in brief: as §2
Lolium multiflorum [26] = test: Herbicidal activity against Lolium multiflorum var. Gulf (Italian ryegrass) seedlings assessed as shoot length rate at 10 uM after 48 hr relative to control; assay type: functional, organism-based; method in brief: as §2
Lolium multiflorum [27] = test: Herbicidal activity against Lolium multiflorum var. Gulf (Italian ryegrass) assessed as inhibition of seed respiration during germination after 72 hr by polarographic analysis; assay type: functional, organism-based
Lactuca sativa [28] = test: Herbicidal activity against Lactuca sativa var.Roman (lettuce) seedlings assessed as root length at 50 uM after 120 hr (reference value: 18 to 19 mm); assay type: functional, organism-based
Lactuca sativa [29] = test: Herbicidal activity against Lactuca sativa var.Roman (lettuce) seedlings assessed as shoot length at 75 uM after 120 hr (reference value: 27 to 31 mm); assay type: functional, organism-based
Lolium multiflorum [30] = test: Herbicidal activity against Lolium multiflorum var. Gulf (Italian ryegrass) seedlings assessed as shoot length rate at 1 uM after 48 hr relative to control; assay type: functional, organism-based; method in brief: as §2
Lolium multiflorum [31] = test: Herbicidal activity against Lolium multiflorum var. Gulf (Italian ryegrass) seedlings assessed as root length rate at 1 uM after 48 hr relative to control; assay type: functional, organism-based; method in brief: as §2
Lolium multiflorum [32] = test: Herbicidal activity against Lolium multiflorum var. Gulf (Italian ryegrass) seedlings assessed as root length rate at 7.5 uM after 48 hr relative to control; assay type: functional, organism-based; method in brief: as §2
Lolium multiflorum [33] = test: Herbicidal activity against Lolium multiflorum var. Gulf (Italian ryegrass) seedlings assessed as root length rate at 5 uM after 48 hr relative to control; assay type: functional, organism-based; method in brief: as §2
Lactuca sativa [34] = test: Herbicidal activity against Lactuca sativa var.Roman (lettuce) seedlings assessed as shoot length at 5 uM after 120 hr (reference value: 27 to 31 mm); assay type: functional, organism-based
Lactuca sativa [35] = test: Herbicidal activity against Lactuca sativa var.Roman (lettuce) seedlings assessed as seed germination rate at 10 uM after 48 hr relative to control; assay type: functional, organism-based
Lactuca sativa [36] = test: Herbicidal activity against Lactuca sativa var.Roman (lettuce) seedlings assessed as seed germination rate at 3 uM after 48 hr relative to control; assay type: functional, organism-based
Lactuca sativa [37] = test: Herbicidal activity against Lactuca sativa var.Roman (lettuce) assessed as inhibition of seed germination at > 36.6 uM after 48 hr; assay type: functional, organism-based
Lactuca sativa [38] = test: Herbicidal activity against Lactuca sativa var.Roman (lettuce) seedlings assessed as seed germination rate at 0.5 uM after 48 hr relative to control; assay type: functional, organism-based
Lolium multiflorum [39] = test: Herbicidal activity against Lolium multiflorum var. Gulf (Italian ryegrass) seedlings assessed as root length rate at 10 uM after 48 hr relative to control; assay type: functional, organism-based; method in brief: as §2
Trifolium pratense [40] = test: Herbicidal activity against Trifolium pratense var. Kenland (red clover) assessed as inhibition of seed germination at > 18.3 uM after 48 hr; assay type: functional, organism-based
Lactuca sativa [41] = test: Herbicidal activity against Lactuca sativa var.Roman (lettuce) seedlings assessed as seed germination rate at 7.5 uM after 48 hr relative to control; assay type: functional, organism-based
Lactuca sativa [42] = test: Herbicidal activity against Lactuca sativa var.Roman (lettuce) seedlings assessed as seed germination rate at 1 uM after 48 hr relative to control; assay type: functional, organism-based
Lactuca sativa [43] = test: Herbicidal activity against Lactuca sativa var.Roman (lettuce) seedlings assessed as seed germination rate at 5 uM after 48 hr relative to control; assay type: functional, organism-based

## TRIS(2-FURYL)BISMUTH [listing 1 of 2 here]
Artemia salina [1]
  mortality: 68.96%
Trifolium pratense [2]
  pIC50: 5.20
Artemia salina [3]
  mortality: 12.28%
Trifolium pratense [4]
  pIC50: 5.34
Phaseolus vulgaris [5]
  pIC50: 5.96
Artemia salina [6]
  mortality: 100%
Lolium multiflorum [7]
  pIC50: 4.70
Phaseolus vulgaris [8]
  pIC50: 5.00
Artemia salina [9]
  mortality: 50.9%
Lactuca sativa [10]
  pIC50: 4.79
Artemia salina [11]
  LC50: 99 µM

## TRIS(2-THIENYL)BISMUTH
Trifolium pratense [2]
  pIC50: 4.87
Trifolium pratense [4]
  pIC50: 4.91
Lolium multiflorum [7]
  pIC50: 4.44
Phaseolus vulgaris [8]
  pIC50: 4.46
Lactuca sativa [10]
  pIC50: 4.30
Artemia salina [11]
  LC50: > 1000 µM

## TRIS(2-FURYL)BISMUTH [listing 2 of 2 here]
Lolium multiflorum [12]
  Activity: 86%
Lactuca sativa [13]
  Activity: 32 mm
Trifolium pratense [2]
  inhibition: Dose-dependent effect
Physalis ixocarpa
  inhibition: Active
Lolium multiflorum [14]
  Activity: 53%
[15]
  Activity: Active
Lactuca sativa [16]
  Activity: 0 mm
Lactuca sativa [17]
  inhibition: 100%
Lactuca sativa [18]
  Activity: 11 mm
Lolium multiflorum [19]
  Activity: 79%
Lolium multiflorum [20]
  Activity: 78%
Lolium multiflorum [21]
  Activity: 55%
[22]
  Activity: Active
Lactuca sativa [23]
  Activity: 0 mm
Lactuca sativa [24]
  Activity: 7 mm
Lolium multiflorum [25]
  Activity: 82%
Lolium multiflorum [26]
  Activity: 24%
Lolium multiflorum [27]
  inhibition: inactive
Lactuca sativa [28]
  Activity: 0 mm
Lactuca sativa [29]
  Activity: 0 mm
Lolium multiflorum [30]
  Activity: 75%
Lolium multiflorum [31]
  Activity: 70%
Lolium multiflorum [32]
  Activity: 44%
Lolium multiflorum [33]
  Activity: 66%
Lactuca sativa [34]
  Activity: 24 mm
Lactuca sativa [35]
  Activity: 35%
Lactuca sativa [36]
  Activity: 80%
Lactuca sativa [37]
  inhibition: Active
Lactuca sativa [38]
  Activity: 95%
Lolium multiflorum [39]
  Activity: 30%
Trifolium pratense [40]
  inhibition: 100%
Lactuca sativa [41]
  Activity: 35%
Lactuca sativa [42]
  Activity: 95%
Lactuca sativa [43]
  Activity: 70%
